OX1R antag-1 – antagonists of human orexin 1 receptor (OX1R); 1.8% of 330,000 active; Orexin/Hypocretin receptor type 1 (Homo sapiens), O43613; inhibition, % at 6.6 µM; OX1R-expressing cells, FRET antagonist read-out; AID 485270, 2010; in the data active means inhibition mostly above about 38%, no sharp cut-off; inactive means mostly below about 40%
GPR7 antag – GPR7 receptor antagonists, primary screen, cell-based, fluorescence, single concentration | 1.1% of 290,000 active | GPR7-expressing cells, fluorescence antagonist assay | Neuropeptides B/W receptor type 1 (Homo sapiens), P48145 | inhibition, % at 4.4 µM; in the data active means inhibition above about 16%, passing the limit was not always enough;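 further: cells stimulated with the agonist NPW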
Target sequence (P48145 whole entry, looked up): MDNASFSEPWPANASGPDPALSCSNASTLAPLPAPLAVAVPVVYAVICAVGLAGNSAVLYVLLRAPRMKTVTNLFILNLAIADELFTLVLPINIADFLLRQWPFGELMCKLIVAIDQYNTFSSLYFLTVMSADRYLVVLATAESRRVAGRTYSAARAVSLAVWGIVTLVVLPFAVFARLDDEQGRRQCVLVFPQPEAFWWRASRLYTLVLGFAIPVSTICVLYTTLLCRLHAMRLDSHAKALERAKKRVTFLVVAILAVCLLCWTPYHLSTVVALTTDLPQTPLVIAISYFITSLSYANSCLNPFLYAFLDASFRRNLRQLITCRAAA
TAAR1 antag – human TAAR1 antagonists, primary screen, Fluo-8 calcium fluorescence, CHO RD-HGA16 cells. inhibition, % at 3 µM. antagonist. Trace amine-associated receptor 1 (Homo sapiens), Q96RJ0. 1.5% of 360,000 active;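 active means inhibition above a per-plate cutoff, the mean inhibition of test compounds on that plate plus 3 SD, cut at about 49% in these data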
Target sequence (Q96RJ0 whole entry, looked up): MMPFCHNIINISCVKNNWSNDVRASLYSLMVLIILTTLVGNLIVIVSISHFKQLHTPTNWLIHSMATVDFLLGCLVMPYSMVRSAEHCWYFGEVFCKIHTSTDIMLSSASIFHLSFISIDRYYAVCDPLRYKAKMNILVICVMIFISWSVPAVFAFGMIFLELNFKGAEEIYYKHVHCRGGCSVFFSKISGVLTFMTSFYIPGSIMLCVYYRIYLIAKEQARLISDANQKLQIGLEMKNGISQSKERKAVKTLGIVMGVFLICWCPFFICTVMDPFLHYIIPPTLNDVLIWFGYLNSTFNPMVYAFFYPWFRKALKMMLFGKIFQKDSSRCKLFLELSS
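Test system: CHO RD-HGA16 cells bearing hTAAR1 | Reagent: β-PEA, EC80 | Compound dosing: 3 µM, single point | Schedule: Dye loading 75 min at 37 °C, then 30 min room temperature | Signal: Calcium fluorescence with Fluo-8 | Evaluation: Percent inhibition of PEA-evoked calcium signal, max/basal emission ratio | Control set: DMSO-only wells and EC80 β-PEA-stimulated wells | Repeats: Singlicate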
CHO parental Ca – ATP-evoked calcium signal inhibitors, parental CHO, primary screen, counter-screen for OX1R antagonist project, cell-based, fluorescence, Fluo-8 calcium dye. parental CHO-K1, ATP-induced calcium, Fluo-8 fluorescence. inhibition, % at 5.6 µM. 0.63% of 330,000 active. AID 463079, 2010;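 active means inhibition above that plate's mean sample inhibition plus 3 SD, cut at about 26% in these data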
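Assay system: untransfected parental CHO cell line. Also added: ATP agonist challenge. Dosing: one dose, 5.6 µM nominal. Measured by: Fluo-8 fluorescence. Read-out: % inhibition. Benchmarks: ATP wells versus no-ATP DMSO wells. Repeats: no replicates.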
OX1R antag-2 – OX1R (HCRTR1) antagonists, primary screen, fluorescence, CHO/OX1R cells, Fluo-8 calcium, orexin A; inhibition, % at 5 µM; 0.43% of 330,000 active; Orexin/Hypocretin receptor type 1 (Homo sapiens), O43613; Fluo-8 calcium fluorescence;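 active means inhibition above its plate's threshold, mean inhibition of all tested compounds on the plate plus 3 SD, cut at about 37% in these data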
TAAR1 agonist – human TAAR1 agonists, primary screen, Fluo-8 calcium fluorescence, CHO RD-HGA16 cells; activation, % at 3 µM; vehicle wells 0%, saturating PEA agonist 100%; AID 624467, 2012; Trace amine-associated receptor 1 (Homo sapiens), Q96RJ0; 0.99% of 360,000 active;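 active means activation above the mean activation of all test compounds in the run plus 3 SD, cut at about 38% in these data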
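Test system: RD-HGA16 (CHO) cells co-expressing Gα16 and hTAAR1 | Doses: Single dose, 3 µM | Schedule: 17-24 h seeding, 75 min 37 °C dye, 30 min RT | Evaluation: % activation from peak over basal fluorescence ratio, DMSO-to-PEA scaled | Technique: Kinetic Fluo-8 calcium fluorescence | Benchmarks: Low control DMSO, high control PEA (EC100)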
TAAR1 ag conf – human TAAR1 agonists, retest of hits, confirmation, Fluo-8 calcium fluorescence, CHO RD-HGA16 cells; 82% of 2,400 active; activation, % at 3 µM; shares compounds with TAAR1 agonist; scaled: DMSO 0%, maximal phenethylamine 100%;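 active means activation above a cutoff set at the run's mean compound activation plus 3 SD, cut at about 39% in these data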
Ga16 nonsel ag – nonselective calcium mobilization agonists, CHO-Ga16 cells, counter-screen for hTAAR1 agonist project, cell-based, fluorescence, CHO-Ga16 parental line | shares compounds with TAAR1 agonist | Fluo-8 calcium fluorescence; normalized to maximal ATP response, DMSO zero | activation, % at 3 µM | 50% of 2,400 active | AID 651787, 2012;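 active means activation above the run cutoff, the mean activation over all tested wells plus 3 SD, cut at about 12% in these data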
TAAR1 desens – TAAR1 desensitization by agonist hits, confirmation, counter-screen for TAAR1 agonist project, cell-based, fluorescence, tachyphylaxis | shares compounds with TAAR1 agonist | CHO RD-HGA16 hTAAR1, Fluo-8 calcium, beta-PEA response inhibition | inhibition, % at 3 µM | 46% of 2,400 active;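 active means inhibition above the run cutoff, the mean inhibition of all test compounds plus 3 SD, cut at about 49% in these data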;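 further: beta-PEA stimulus applied at its EC80; loss of beta-PEA calcium signal after compound pretreatment read as receptor desensitization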
Ga16 antag count – inhibition of ATP-evoked calcium response in CHO-Ga16 cells, counter-screen for TAAR1 agonist project, cell-based, fluorescence; shares compounds with TAAR1 agonist; CHO-Ga16 ATP-induced calcium, Fluo-8 fluorescence; inhibition, % at 3 µM; 39% of 2,400 active;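 active means inhibition above the plate's mean compound inhibition plus 3 SD, computed per plate, cut at about 22% in these data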
Hits are given with their value; . = inactive; / = no result given. Shown are actives, neighbours in structure and some others; about 4.5% of the full set was active somewhere.

SMILES | OX1R antag-1 | GPR7 antag | TAAR1 antag | CHO parental Ca | OX1R antag-2 | TAAR1 agonist | TAAR1 ag conf | Ga16 nonsel ag | TAAR1 desens | Ga16 antag count
O=C(NC1CCCC1)c1cccc2c1C(=O)c1ccc(N3CCCCC3)cc1S2(=O)=O | . | / | . | . | . | . | / | / | / | /
CN(Cc1cccnc1)C(=O)Cc1ccc(NS(=O)(=O)c2cccc(C(F)(F)F)c2)cc1 | . | . | . | . | . | . | / | / | / | /
COCC1CCCCC1OS(N)(=O)=O (stereo not drawn) | . | . | . | . | . | . | / | / | / | /
CC(Cc1ccccc1)N/C=C1/CC(=O)NC1=O (stereo not drawn) | . | . | 54 | . | . | 83 | 91 | . | . | .
O=C(COC(=O)c1ccc(Cl)nc1)c1ccc2c(c1)OCCO2 | . | . | . | . | . | . | / | / | / | /
OCc1ccccc1SSc1ccccc1CO | . | / | . | . | . | 58 | . | 19 | . | .
COCCCn1c(O)c(/C=C2\N=C(C#N)C(=Nc3ccc(C)cc3)O2)sc1=S | . | . | 74 | 39 | . | 52 | . | 15 | . | 25
COc1ccccc1C(=O)NCCC(=O)NCC(c1ccco1)N1CCCC1 (stereo not drawn) | . | / | . | . | . | . | / | / | / | /
CCCn1c(SCC(=O)N2CCc3ccccc3C2)nc(O)cc1=O | . | / | / | . | . | / | / | . | / | .
CCN1CCc2nc3sc(C(=O)N4CCc5ccccc5C4)c(N)c3cc2C1 | . | . | . | . | . | 79.7 | 66.8 | . | . | .
COc1ccccc1Nc1ncccc1[N+](=O)[O-] | . | . | . | . | . | . | / | / | / | /
COCCNC(=O)C(c1ccc(C)o1)N(Cc1ccc(F)cc1)C(=O)Cn1nnc2ccccc21 (stereo not drawn) | . | . | . | . | . | . | / | / | / | /
Cc1ccc(S(=O)(=O)N2CCN(Cc3cccc(F)c3)CC2)cc1 | . | / | . | . | . | . | / | / | / | /
COc1cc(CN2CCc3ccccc3C2)cc([N+](=O)[O-])c1O | . | . | 58.8 | . | . | 97.9 | 98.2 | . | 77.2 | .
CC(C)c1ccc2nc3sc(C(=O)N4CCc5ccccc5C4)c(N)c3cc2c1 | . | . | . | . | . | 82.9 | 87.6 | 31.0 | 63.4 | 39.6
COc1cc(CN2CCNC(=O)C2CC(=O)N2CCc3ccccc3C2)cc(OC)c1 (stereo not drawn) | . | . | . | . | . | 66 | 68 | . | . | .
O=C(Cn1nnc(N2CCCCC2)n1)NN=Cc1ccccc1O | / | / | . | / | / | 49 | 64 | . | . | .
CCOC(=O)C1=NN(C(=O)c2ccc(OC)cc2)C(O)(c2ccc(Cl)cc2)C1 (stereo not drawn) | . | . | . | . | . | 65 | 80 | 64 | . | 30
Cc1ccc2nc(N3CCN(C)CC3)c(C#N)cc2c1 | . | . | . | . | . | . | / | / | / | /
NC(=O)COC(=O)c1ccccc1Nc1ccc(SC(F)F)cc1 | . | . | . | . | . | 43 | . | . | . | .
COc1ccc(OC)c(N(CC(=O)NCCc2ccc(OC)c(OC)c2)S(=O)(=O)c2ccccc2)c1 | . | . | . | . | . | . | / | / | / | /
Cc1ccc(Nc2nc(N)c3ccccc3n2)cc1C | / | . | . | / | / | 68 | 67 | . | 54 | .
Cc1onc(-c2ccccc2)c1C(=O)NNC(=S)NC(=O)c1ccc(Cl)cc1Cl | . | . | 107.8 | . | . | 131.8 | 149.0 | 120.9 | 106.5 | 92.2
Cc1cccc(C(=O)N2CCCC(CCC(=O)N3CCN(c4ccccn4)CC3)C2)c1 (stereo not drawn) | . | . | . | . | . | . | / | / | / | /
Cc1ccccc1C(=O)NNC(=S)NC(=O)c1ccc(Cl)cc1Cl | . | . | 108.9 | . | . | 181.3 | 132.4 | 103.1 | 104.1 | 80.7
SMILES | OX1R antag-1 | GPR7 antag | TAAR1 antag | CHO parental Ca | OX1R antag-2 | TAAR1 agonist | TAAR1 ag conf | Ga16 nonsel ag | TAAR1 desens | Ga16 antag count
Cc1ccc(S(=O)(=O)N2CCOC2CNC(=O)C(=O)NCCc2ccccc2)cc1 (stereo not drawn) | . | . | . | . | . | 58 | 82 | . | . | .
Cc1ccccc1CSCCNC(=O)CSCc1ccc([N+](=O)[O-])cc1 | . | . | . | . | . | . | / | / | / | /
CC(=O)C1=C(C)N(Cc2ccc(F)cc2)C(=S)NC1c1ccc(Br)cc1 (stereo not drawn) | / | / | . | / | / | . | / | / | / | /
COc1ccc(C(=O)N/N=C/c2sc3ccccc3c2O)cc1 | . | . | / | . | . | / | / | / | / | /
O=C1C(Sc2ccccc2)=C[C@@]2(O)CC[C@@H](O)[C@]1(Sc1ccccc1)[C@H]2O | / | / | . | / | / | . | / | / | / | /
CC(C)C(=O)Nc1nnc(CSCc2ccccc2F)s1 | . | . | . | . | . | . | / | / | / | /
Cc1cc(C)cc(OCC(=O)Nc2ccc3c4c(cccc24)CC3)c1 | . | . | 81 | . | . | 102 | . | . | . | .
NS(=O)(=O)c1ccc(CCNC(=O)C2CCC(CNS(=O)(=O)c3ccc(Br)s3)CC2)cc1 (stereo not drawn) | . | . | 71.5 | . | . | 52.6 | 40.9 | . | 59.1 | .
CCOc1ccc(CCNC(=O)CCCn2nc(C)c3c(C)n(-c4ccccc4)nc3c2=O)cc1 | . | . | . | . | . | . | / | / | / | /
COc1ccc(CCC(=O)Nc2cccc(S(=O)(=O)N3CCCCCC3)c2)cc1OC | . | / | . | . | . | . | / | / | / | /
COc1cccc(Cn2cccc(NC(=O)NC3CCCCC3)c2=O)c1 | . | . | . | . | . | 51 | . | 17 | . | .
COc1ccc(/C=C/C(=O)NC(=S)NNC(=O)c2c(-c3ccccc3)noc2C)cc1 | . | . | 49.0 | . | . | 93.1 | 68.3 | 65.9 | 51.6 | 52.0
O=c1c(O)c(-c2cccs2)oc2ccc(Cl)cc12 | . | 24 | 110 | 71 | 92 | 292 | 152 | 152 | 89 | 85
Cc1sc(NC(=O)CSc2nnc(COc3ccccc3)n2C)c(C#N)c1C | . | . | . | . | . | 53 | . | . | . | .
